We go through four compounds from PMC7029422 (Bioorganic & medicinal chemistry, 2020).

The subject of experiment [1] is MDA-MB-435 human melanoma cells. The experiment in a line: Cytotoxicity against MDA-MB-435 cells. The note with it: MDA-MB-435, 72 h, read-out: IC50 value toward the MDA-MB-435 human melanoma cells. Format: cell-based.
Experiment [2] concerns HT-29 human colon cancer cells. Put plainly: Cytotoxicity against HT-29 cells. Format: cell-based. The note with it: HT-29, 72 h, read-out: IC50 value toward the HT-29 human colon cancer cells.
Experiment [3] deals with OVCAR3 human ovarian cancer cells. Put plainly: Cytotoxicity against OVCAR3 cells. The class given is cell-based. The settings on record: OVCAR-3, 72 h, read-out: IC50 value toward the OVCAR3 human ovarian cancer cells.
The target in experiment [4] is Na^+/K^+-ATPase (adenosine 5′-triphosphatase from porcine cerebral cortex). The settings on record: read-out: Na+/K+-ATPase activity inhibition, IC50; previous investigation; cited from earlier work.
The subject of experiment [5] is glucose uptake in H1299 human lung cancer cells. The experiment in a line: Glucose uptake assay. Format: cell-based. The note with it: 30 μM, 15 min treatment; WZB117 30 μM as positive control. Put shortly: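 H1299 cells (DMEM, 25 mM glucose, 10% FBS, 37 °C, 5% CO2) in 24-well plates; washed, serum-starved in FBS-free DMEM 1.5 h, then 30 min in glucose-free KRP. Test compound at final 30 μM for 15 min. Uptake then started with 37 MBq/L 2-deoxy-D-[3H]glucose plus 1 mM glucose (final) for 40 min. Stopped with PBS; lysate radioactivity counted by liquid scintillation. Triplicate, three independent experiments; Student's t-test versus vehicle.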

Molecules are shown by their SMILES. Entries after “also recorded” stand apart in the source; their conditions may differ.

Regarding `CO[C@H]1[C@H](O[C@H]2CC[C@]3(C=O)[C@H]4CC[C@]5(C)[C@](O)(C6=CC(=O)OC6)CC[C@]5(O)[C@@H]4CC[C@]3(O)C2)O[C@H](C)[C@H](O)[C@@H]1OC` [Compound 1, (3β)-3-[(2,3-di-O-methyl-β-D-fucopyranosyl)oxy]-5β,14β,17β-trihydroxy-19-oxo-17-epi-card-20(22)-enolide], the IC50 in experiment [1] was over 20000 nM.

Take `CO[C@H]1[C@H](O[C@H]2CC[C@]3(C=O)[C@H]4CC[C@]5(C)[C@@H](C6=CC(=O)OC6)CC[C@]5(O)[C@@H]4CC[C@]3(O)C2)O[C@H](C)[C@H](O)[C@@H]1OC` [Compound 3, (+)-strebloside]: the results for the IC50 in experiment [2], in experiment [3] and in experiment [4] were 170 nM, 130 nM and 160 nM, respectively. Further, the “Inhibition of glucose uptake/transport in H1299 cells” value in experiment [5] was “did not inhibit glucose uptake; also recorded: did not inhibit glucose transport”.

With `CO[C@H]1[C@H](O[C@H]2CC[C@]3(C=O)[C@H]4CC[C@]5(C)[C@@H]6CC[C@]5(O[C@H]5OC(=O)C[C@H]56)[C@@H]4CC[C@]3(O)C2)O[C@H](C)[C@H](O)[C@@H]1OC` [Compound 3a, (+)-20,22-dihydro-14,21-epoxystrebloside], in experiment [1], the IC50 was over 20000 nM.

Turning to `CC(=O)O[C@H]1C(=O)[C@@]2(C)[C@H]([C@H](OC(=O)c3ccccc3)[C@]3(O)C[C@H](OC(=O)[C@H](O)[C@@H](NC(=O)c4ccccc4)c4ccccc4)C(C)=C1C3(C)C)[C@]1(OC(C)=O)CO[C@@H]1C[C@@H]2O` [Paclitaxel, reference compound], in experiment [2], the IC50 is 0.8 nM.
